In test [1] the target is T1, Somatostatin receptor type 4 (Homo sapiens, UniProt P31391). Description: Displacement of [125I]somatostatin-14 (Tyr11) from human SSTR4 expressed in African green monkey COS1 cell membranes after 2 hrs by scintillation counting method. The essentials:
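Membranes from transiently transfected COS-1 cells (10 μg protein) incubated 2 h at room temperature in 10 mM Hepes pH 7.5 with 5 mM MgCl2, bacitracin, 0.5% BSA and ¹²⁵I-[Tyr¹¹]-somatostatin-14 (30,000 cpm), with unlabeled somatostatin-14 and test ligands at various concentrations. Bound radioactivity read by scintillation counting.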
(In a radioligand displacement assay an active substance lowers the binding of a labelled ligand.)

Test [2] concerns the target T2, Somatostatin receptor type 5 (Homo sapiens, UniProt P35346). The test can be described thus: Displacement of [125I]somatostatin-14 (Tyr11) from human SSTR5 expressed in African green monkey COS1 cell membranes after 2 hrs by scintillation counting method. The essentials: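 SSTR-5 gene cloned into pCMV6c and transfected into COS1 cells. Membrane preparation (20 μg protein) incubated 2 h at room temperature in Na⁺-free buffer: 10 mM HEPES, 1% BSA, 5 mM MgCl2, 1 mg/ml bacitracin, pH 7.45. Contained ~10 pM [¹²⁵I-Tyr¹¹]-somatostatin-14, either alone or with somatostatin-14 and test ligands at various concentrations.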

The species named for test [3] is Homo sapiens. Description: Selectivity ratio of Ki for human SSTR4 to Ki for human SSTR5.
Test [4] is filed under the species Homo sapiens. The test can be described thus: Selectivity ratio of Ki for human SSTR5 to Ki for human SSTR4.
Test [5] addresses T1, Somatostatin receptor type 4. Description: Inhibition of human SSTR4 by radioligand binding assay.
The target in test [6] is T2, Somatostatin receptor type 5. The test can be described thus: Inhibition of human SSTR5 by radioligand binding assay.

Where a SMILES comes first, the peptide text is derived from it. Bridges are numbered along the chain shown (N, C = ends). The star is where a group is joined. NH(β-GlcNAc) = CC(=O)N[C@@H]1[C@@H](O)[C@H](O)[C@@H](CO)O[C@H]1N*; Valol = CC(C)[C@@H](CO)N*

T2 sequence (P35346 whole entry): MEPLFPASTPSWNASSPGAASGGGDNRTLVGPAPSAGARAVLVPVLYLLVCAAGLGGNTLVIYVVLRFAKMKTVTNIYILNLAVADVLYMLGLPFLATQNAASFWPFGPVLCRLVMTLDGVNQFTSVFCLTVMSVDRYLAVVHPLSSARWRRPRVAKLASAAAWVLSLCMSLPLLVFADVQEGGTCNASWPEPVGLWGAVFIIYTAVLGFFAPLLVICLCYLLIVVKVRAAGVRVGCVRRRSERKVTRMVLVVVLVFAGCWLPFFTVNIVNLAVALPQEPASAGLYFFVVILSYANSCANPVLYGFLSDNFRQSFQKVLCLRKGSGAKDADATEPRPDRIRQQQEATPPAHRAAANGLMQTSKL
T1 sequence (P31391 whole entry): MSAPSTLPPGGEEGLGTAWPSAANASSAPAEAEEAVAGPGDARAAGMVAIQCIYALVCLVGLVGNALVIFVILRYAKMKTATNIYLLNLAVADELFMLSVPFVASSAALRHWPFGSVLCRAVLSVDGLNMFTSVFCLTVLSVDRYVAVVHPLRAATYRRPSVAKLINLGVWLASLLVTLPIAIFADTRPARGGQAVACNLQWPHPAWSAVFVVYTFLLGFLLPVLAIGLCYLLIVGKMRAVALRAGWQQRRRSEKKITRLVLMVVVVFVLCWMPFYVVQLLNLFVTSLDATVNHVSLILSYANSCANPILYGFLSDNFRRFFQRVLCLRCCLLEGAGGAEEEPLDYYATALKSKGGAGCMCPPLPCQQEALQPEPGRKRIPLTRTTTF

A word on the IC50: it is the concentration at which inhibition is half-maximal. For orientation: Ki means a dissociation constant, usually derived from enzyme kinetics or from competition with a known ligand. For `NCCCCN1CCCCCOCc2cn(nn2)C[C@H]2O[C@H](CC1)[C@H](OCc1cccc3ccccc13)[C@@H](O)[C@H]2O`, the IC50 in test [1] and in test [2] was > 100 µM throughout. For the same molecule, the Ki in test [1] and in test [2] was > 100 µM in each case.
As to `NCCCCC[C@@H]1[C@@H](OCc2ccccc2)[C@H](OCc2ccccc2)[C@@H](OCc2ccccc2)CN1Cc1cccc2ccccc12`, the Ki in test [1] was 1.9 µM; in test [2], 1.3 µM. Further, in test [3], the Ratio Ki was 1.46.
As to `NCCCCCOC[C@@H]1[C@@H](O)[C@H](O)[C@@H](O)CN1CCc1c[nH]c2ccccc12`, the Ki in test [2] was > 100 µM.
As for `NCCCCN1CCCCCCOCc2cn(nn2)C[C@H]2O[C@H](CC1)[C@H](OCc1cccc3ccccc13)[C@@H](O)[C@H]2O`, the concentration for half-maximal inhibition (IC50) in test [1] and in test [2] was > 100 µM in each case. In addition, the Ki in test [1] and in test [2] was > 100 µM throughout.
In test [1], `NC/C=C/CO[C@H]1[C@H](O)[C@H](OCc2ccccc2)COC/C=C/c2cccc(O)c2C(=O)OC[C@@H]1NC(=O)Cc1c[nH]c2ccccc12` returned an IC50 of 0.59 µM and an inhibition constant (Ki) of 0.58 µM. In test [2], this molecule had a half-maximal inhibitory concentration (IC50) of 1.6 µM and a Ki of 1.1 µM.
Consider `CC(=O)O[C@H]1[C@H](OC(C)=O)[C@@H](CCCCCN)N(Cc2cccc3ccccc23)C[C@@H]1OC(C)=O`, for which the Ki in test [1] amounted to 5.4 µM; in test [2] it was 5.1 µM. Moreover, the Ratio Ki in test [3] was found to be 1.05.
Take `CC(=O)N[C@@H]1[C@@H](O)[C@H](O)[C@@H](CO)O[C@H]1NC(=O)C[C@@H]1NC(=O)[C@H](CCCCN)NC(=O)[C@H](Cc2c[nH]c3ccccc23)NC(=O)[C@H](Cc2ccccc2)NC(=O)[C@@H](NC(=O)[C@H](Cc2ccccc2)NC(C)=O)CSSC[C@@H](C(=O)N[C@H](CO)C(C)C)NC1=O` (Ac-FCFWKD(NH(β-GlcNAc))C-Valol; disulfide 2-7): in test [1], the IC50 stood at 21 µM and affinity was put at a Ki of 20 µM. Also, in test [2], the IC50 worked out at 5.2 µM and the Ki turned out to be 3.4 µM.
Regarding `Cc1ccc(S[C@H]2O[C@H](CO)[C@@H](O)[C@H](OC/C=C/CN)[C@@H]2NC(=O)Cc2c[nH]c3ccccc23)cc1`, in test [1], the IC50 came to 2.2 µM and affinity was put at a Ki of 2.1 µM. In test [2], this molecule yielded an IC50 of 5.9 µM and a Ki of 3.9 µM. Also, in test [4], the Ratio Ki was 1.8.
For the molecule `NCCCCC[C@@H]1[C@@H](O)[C@H](O)[C@@H](O)CN1Cc1cccc2ccccc12`, the inhibitory constant (Ki) in test [1] was > 100 µM; in test [2] it was 23 µM.
As for `CC(=O)N[C@@H](Cc1ccccc1)C(=O)N[C@@H](C)C(=O)N[C@@H](Cc1ccccc1)C(=O)N[C@@H](Cc1c[nH]c2ccccc12)C(=O)N[C@@H](CCCCN)C(=O)N[C@@H](CC(=O)O)C(=O)N[C@@H](C)C(=O)N[C@H](CO)C(C)C` (Ac-FAFWKDA-Valol), in test [1], the concentration for half-maximal inhibition (IC50) is > 100 µM and the inhibitory constant (Ki) is > 100 µM. Also, in test [2], the inhibitory constant (Ki) is > 100 µM.
For the molecule `Cc1ccc(S[C@H]2O[C@H](CO)[C@@H](O)[C@H](OCCCCN)[C@@H]2NC(=O)Cc2c[nH]c3ccccc23)cc1`, the IC50 in test [1] is 6.9 µM; in test [2], 18 µM. Also, the results for the inhibition constant (Ki) in test [1] and in test [2] were 6.8 µM and 12 µM, respectively. For the same molecule, the Ratio Ki in test [4] amounted to 1.8.
As to `CC(=O)N[C@@H](Cc1ccccc1)C(=O)N[C@H]1CSSC[C@@H](C(=O)N[C@H](CO)C(C)C)NC(=O)[C@H](CC(=O)O)NC(=O)[C@H](CCCCN)NC(=O)[C@H](Cc2c[nH]c3ccccc23)NC(=O)[C@H](Cc2ccccc2)NC1=O` (Ac-FCFWKDC-Valol; disulfide 2-7), in test [1], the IC50 came to 7.4 µM and the inhibition constant (Ki) was found to be 7.2 µM. Also, in test [2], the IC50 worked out at 16 µM and the Ki is 10 µM.
In the case of `NCCCCO[C@@H]1[C@@H](O)[C@H](CO)OC(O)[C@@H]1NC(=O)Cc1c[nH]c2ccccc12` (stereo not given in full), the inhibition constant Ki in test [1] and in test [2] was > 100 µM throughout.
Take `NCCCCCOC[C@@H]1[C@@H](OCc2ccccc2)[C@H](OCc2ccccc2)[C@@H](OCc2ccccc2)CN1CCc1c[nH]c2ccccc12`: the Ratio Ki in test [4] was determined as 1.13.
Turning to `C[C@@H](O)[C@@H]1NC(=O)[C@H](CCCCN)NC(=O)[C@@H](Cc2c[nH]c3ccccc23)NC(=O)[C@H](Cc2ccccc2)NC(=O)[C@@H](NC(=O)[C@@H](Cc2ccccc2)NC(=O)CN2CCN(CC(=O)O)CCN(CC(=O)O)CCN(CC(=O)O)CC2)CSSC[C@@H](C(=O)N[C@H](CO)[C@@H](C)O)NC1=O`, the IC50 in test [5] is 0.103 µM; in test [6] it was > 1 µM.
With `CC(C)CCO[C@@H]1[C@@H](O)[C@@H](O)[C@H]2Cn3cc(nn3)COCCCCCCN(CCc3c[nH]c4ccccc34)CC[C@H]1O2`, in test [1], the IC50 is 22 µM and the affinity corresponds to a Ki of 21 µM. In test [2], the IC50 is 6.2 µM and the affinity, expressed as Ki, was 4.1 µM.
Consider `NCCCCO[C@H]1[C@H](O)[C@H](OCc2ccccc2)COCCCc2cccc(O)c2C(=O)OC[C@@H]1NC(=O)Cc1c[nH]c2ccccc12`, for which, in test [1], the IC50 stood at 1.2 µM and the Ki came to 1.9 µM. Further, in test [2], the IC50 stood at 3 µM and the affinity corresponds to a Ki of 3.2 µM.

These data come from ChEMBL document CHEMBL4330062 (Eur J Med Chem, 2019).
